ChEMBL document CHEMBL4513216, “Probing the Open Global Health Chemical Diversity Library for Multistage-Active Starting Points for Next-Generation Antimalarials” (ACS Infect Dis, 2020)

test: Toxicity liver stage against HepG2, at 10uM; type: cell-based; parameters: test concentration 10 uM, cell line HepG2-A16-CD81EGFP; details: human, HepG2-A16-CD81EGFP cells; read-out: INHIBITION
Outline: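 Uninfected HepG2-A16-CD81EGFP cells, 3 × 10^3 per well, 1536-well, plated on prespotted compound at 10 μM final, parasite-free screening media added to match infected plates; puromycin 10 μM positive, DMSO 0.5% negative; run in parallel with 48 h PbLuc assay at 37 °C, 5% CO2; viability by CellTiter-Glo luminescence, normalized to controls.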

Structure (SMILES)	cytotoxicity at 10 µM [%]
CC(=O)N1N=C(COc2ccc3c(c2)OCO3)OC1c1ccc(C)cc1 (stereo unspecified)	1.22
COC(=O)CCCNC(=O)N1CCc2c([nH]c3ccc(Cl)cc23)C1	9.43
COc1ccc(C[C@H]2CN(C(=O)c3cnoc3)CC[C@@H]2OC)cc1	4.09
CCOCC1CN(C(=O)c2cnoc2C)Cc2cn(CC3CC3)nc21 (stereo unspecified)	17
COCCN1CCCc2sc(C(=O)NCC3CCCO3)nc21 (stereo unspecified)	5.96
CCOCc1ncn2c1CN(S(=O)(=O)c1ccc(OC)cc1)CC2	0.199
CCOCc1ncn2c1CN(S(=O)(=O)c1ccc(C)cc1)CC2	-0.602
CCCN(CC)C(=O)c1ncn2c1CN(C)S(=O)(=O)c1ccccc1-2	-152
CCS(=O)(=O)N1CCC2(COCc3cnc(N4CCOCC4)nc32)C1 (stereo unspecified)	-4.92
Cc1nc(CN2CC[C@H]3C[C@H](c4ccncn4)O[C@@H]3C2)cs1	-144
O=C(NCCN1CCOCC1)c1nc(-c2ccc3[nH]ccc3c2)no1	-7.53
CC1(C)CC(=O)c2cnc3nc(N4CCCCC4)nc(O)c3c2C1	-0.0124
CCc1cnc2c(c1Nc1ccc(OC)cc1)c(=O)n(C)c(=O)n2C	4.26
O=S(=O)(c1cn[nH]c1)N1C[C@@H](O)[C@H](N2CCc3ccccc3C2)C1	-3.47
O=C(c1ccc(-n2cccn2)nc1)N1CCCC(c2cnccn2)C1 (stereo unspecified)	4.32
Cc1cc(C)nc(N2CCC(CNC(=O)c3cnccn3)CC2)n1	-26.1
Cc1cc(N2CCCC2c2cc(Nc3cnccn3)nc(C)n2)ncn1 (stereo unspecified)	-14
CN(C)C(=O)CN1CCCC(CCCc2ccccn2)(C(N)=O)C1 (stereo unspecified)	-23.2
CC(C)S(=O)(=O)C(C)C(=O)Nc1ccc2oc(C3CC3)nc2c1 (stereo unspecified)	1.77
Cc1cc(CN(C)C(=O)Nc2cnc3c(c2)c(C)nn3C)no1	3.77
CC(C)c1ccc(OCCC(=O)N(C)CC(N)=O)cc1	6.77

Structure (SMILES)	cytotoxicity at 10 µM [%]
CNC(=O)C1CCCCN1C(=O)c1csc(-c2ccccc2)n1 (stereo unspecified)	2
CCCN(CCC)S(=O)(=O)NC(C)C(=O)N(C)C (stereo unspecified)	-0.237
CC(C)c1nc(CSc2nnc(-c3cccs3)n2CC(N)=O)no1	-142
CCOc1ccc(NC2CCN(CC(F)(F)F)C2=O)cc1C (stereo unspecified)	1.41
CC(C)N1CCC(CNC(=O)COc2ccc(F)cc2F)C1 (stereo unspecified)	-2.17
c1csc(-c2cc(CN3CCN(c4nccs4)CC3)no2)c1	13.2
CN(C)c1cc2c(nn1)CCN(C(=O)Cc1ccc3c(c1)CCO3)C2	5.71
O=C(NCCNc1ncccn1)N1CC=C(c2ccccc2)CC1	12.6
O=C(Cc1ccon1)NC1CC2(CCC2)Oc2ccccc21 (stereo unspecified)	-6.71
COC(=O)N1CCC(Nc2cccc(F)c2C(C)=O)CC1	12.7
Cc1ccc(CCNC(=O)NCc2cccc(OC(F)F)c2)cn1	-2.66
O=C(NCc1ccccn1)NCC(c1ccco1)N1CCCCC1 (stereo unspecified)	-2.93
Cc1cnn(CC2CN(CCS(=O)(=O)C(F)(F)F)CCO2)c1 (stereo unspecified)	2.5
Cc1cn(CC(=O)NC2CCN(CC3CC3)CC2)c2ccccc12	0.951
CCN(C(=O)COc1nc(Cc2ccc(F)cc2)no1)C1CC1	5.09
Cc1ncncc1C(=O)NCCN1CCC(C)CC1	-8.76
Cc1ncsc1CCN1CCC(N(C)Cc2noc(C(C)C)n2)C1 (stereo unspecified)	2.17
CCN(C(=O)CNc1cc(C)c(F)cc1C(N)=O)C1CC1	2.14
CCC(C)(CC(=O)O)NC(=O)Cc1ccccc1Br (stereo unspecified)	1.29
CCCS(=O)(=O)N1CCN(C(=O)CO)CC1	-1.96
CC(C)Oc1nnc(SCC(=O)NCC(=O)N2CCCC2)s1	1.38

Structure (SMILES)	cytotoxicity at 10 µM [%]
CCCC1CCCN(C(=O)Nc2ccnc(C(=O)N(C)C)c2)CC1 (stereo unspecified)	9.58
c1csc(-c2nc(CN3CCCC3Cn3cncn3)co2)c1 (stereo unspecified)	-11.5
O=C(c1ccccn1)N1CCc2ncnc(-c3ccncc3)c2CC1	-1.82
Cc1nc(CN2CCN(Cc3cc4n(n3)CCNC4)CC2)cs1	-3.25
Cc1nc(CCC(=O)N2Cc3cnc(-c4ccccc4)nc3C2)n[nH]1	-0.227
CCc1ncc2c(n1)CN(c1cc(NC3CC3)nc(N)n1)C2	5.75
CCCc1nnc(N2CC[C@](C)(O)[C@H](C)C2)s1	-10.4
CCCNC(=O)N1CCC(c2nnc(Cn3cccn3)n2C2CC2)CC1	-7.92
CCCNC(=O)N1CCc2ccc(S(=O)(=O)N3CCN(C)CC3)cc2C1	-10
Cc1cc(-c2nccn2CCN2CCCCC2CO)oc1C (stereo unspecified)	0.264
CC1(C(=O)NCc2cccnc2Oc2ccc(F)c(F)c2)CCCNC1 (stereo unspecified)	-0.37
Oc1cccc(-c2cc(C3CCN(Cc4cncnc4)C3)ccn2)c1 (stereo unspecified)	5.06
CCn1c(Cn2cncn2)nnc1C1CCN(Cc2cccnc2)CC1	5.91
CCc1nc(N2CCC3(CC2)[C@H](O)C[C@@H]3O)ncc1C	6.02
CCCn1nc(C)c(CNC(=O)c2snnc2C)c1C	-15.5
O=C1CSc2ccccc2N1CC(=O)N1CCCCC1c1nccs1 (stereo unspecified)	14.4
CN(CCCO)Cc1cc(Cl)ccc1OCC(O)CN1CCCCCC1 (stereo unspecified)	2.71
CCCc1noc(-c2cn(CC(=O)N(CC)CC)nn2)n1	3.35
Cc1ccc(N2CCN(C(=O)CCC(F)(F)F)C(C)C2)cc1 (stereo unspecified)	-143
CN(Cc1ccon1)C(=O)C1CC(=O)N(Cc2cccnc2)C1 (stereo unspecified)	-3.83
Cc1ccnc(N2CCC(=O)N(Cc3ccc(F)cc3)C(C(C)C)C2)n1 (stereo unspecified)	0.538

Structure (SMILES)	cytotoxicity at 10 µM [%]
COC(=O)N1CC(C)=C(C)CN1C(=O)Nc1ccc(Cl)c(Cl)c1	-1.53
CN(C)CC1CN(Cc2nc(-c3cccnc3)no2)CCO1 (stereo unspecified)	-2.03
CC1COCCN1Cc1nc(-c2ccc(Br)s2)no1 (stereo unspecified)	-2.45
CCOc1ncccc1CNC(=O)Nc1ccc(OC)c(OC)c1	-3.82
CC(CNC(=O)c1cc(C2CC2)on1)N1CCc2ccccc21 (stereo unspecified)	-11.8
O=C(CCn1cncn1)NCC(c1ccco1)N1CCCC1 (stereo unspecified)	-3.62
COc1ccsc1C(=O)N1CCCN(Cc2cscn2)CC1	-9.12
Cc1nc(C)n(C2CCCN(C(=O)c3cccc4[nH]ncc34)C2)n1 (stereo unspecified)	-4.72
CC(C)c1nccn1C1CCCN(C(=O)c2ccc3c(c2)COC3)C1 (stereo unspecified)	3.19
O=C(CCN1CCN(c2ccc3nncn3n2)CC1)NC1CCCC1	-27.5
CC(CNCc1ccncc1)Oc1ccccn1 (stereo unspecified)	-1.71
CC(C)NC(=O)N1CCC2(CC1)C(=O)NCCN2Cc1ccccc1	1.29
CC(=O)N1[C@H](CN(C)C)C[C@@H]2CN(C(=O)c3cnc(C)cn3)CC[C@@H]21	-2.89
CN(C)C(=O)CC1CC2(CCN(CC3CC3)CC2)Oc2ccccc21 (stereo unspecified)	-3.51
CC(=O)c1cc(CN2C[C@@H]3CC[C@H]2CN(S(C)(=O)=O)C3)cs1	8.35
Cc1ccoc1C1=NNC(=CN2CCOC(Cn3cccn3)C2)O1 (stereo unspecified)	-7.69
CCc1ccc(NC(=O)N2C[C@@H]3C[C@H](C(=O)NC4CCC4)[C@H](C2)O3)cc1	-2.25
CCCN1C[C@@H]2CC[C@H]1CN(C(=O)Cc1c(C)[nH]c(CC)nc1=O)C2	-0.529
